Assay results collected from several papers.
Compare with care: the assays were run in different laboratories.
Target: Homeodomain-interacting protein kinase 1 (HIPK1, Homo sapiens, UniProt Q86Z02)

SMILES	test	conditions	endpoint	result
COc1cc2nccc(Oc3ccc(NC(=O)c4c5n(n(-c6ccc(F)cc6)c4=O)CCCC5)cc3)c2cc1OC	enzyme activity, inhibitor	0.1 µM	inhibition	12%
Cc1ccc(NC(=O)c2ccc(C)c(C(F)(F)F)c2)cc1C#Cc1nn(C2CCC(O)CC2)c2ncnc(N)c12 (stereo not drawn)	cell-free assay	10 µM	remaining signal	107%
COc1cc2ncnc(Nc3ccc(Oc4ccccc4)c(C)c3C)c2cc1OC	enzyme activity, inhibitor	1 µM	inhibition	3%
CC(=O)c1c(NS(C)(=O)=O)c2cc(-c3ccc(Cl)cc3)c(-c3ccc(Cl)cc3Cl)nc2n(C)c1=O	cell-free assay, competition with immobilised ligand	1 µM	remaining binding	96%
COc1cccc(CCNc2nc3cc(C(=O)O)ccc3c3cncnc23)c1	enzyme activity, inhibitor, radiometric	1 µM	remaining activity	36%
O=C1Nc2ccc(Cl)cc2C1=Cc1cc(Cl)c(O)c(Cl)c1	cell-free assay	0.5 µM	remaining signal	102%
O=C(O)c1ccc2c(c1)nc(NCCc1cccc(F)c1)c1ccncc12	enzyme activity, inhibitor, radiometric	1 µM	remaining activity	13%
C[C@H](c1ccc(F)cc1)N(Cc1cccc(C(=O)O)c1)C(=O)c1cnc2ccccc2c1	cell-free assay, competition with immobilised ligand	1 µM	remaining binding	100%
O=C(O)c1ccc2c(c1)nc(Nc1ccc3ccccc3c1)c1ccncc12	enzyme activity, inhibitor, radiometric	1 µM	remaining activity	13%
CN1CC(Oc2cnc(C#N)cc2-c2ccn3nc(NC(=O)C4CC4)cc3c2)C1	enzyme activity, inhibitor	1 µM	inhibition	-3%
O=C(O)c1ccc2c(c1)nc(Nc1ccc(Cl)cc1)c1ccncc12	enzyme activity, inhibitor, radiometric	1 µM	remaining activity	6%
FC(F)(F)Oc1cccc(-c2cnc3ccc(-c4ccncc4)nn23)c1	enzyme activity, inhibitor, radiometric	5 µM	activity vs control	29%
Cc1sc(C(=O)NC2COC2)cc1-n1cc(NC(=O)Nc2c(F)cccc2Cl)cn1	enzyme activity, inhibitor	10 µM	remaining activity	116%
CO[C@@H](C)c1c(Nc2ccc([C@@H](N(C)C(=O)C3CCS(=O)(=O)CC3)C(F)(F)F)cc2)cnc2cc(Cl)nn12	cell-free assay, competition with immobilised ligand	1 µM	remaining binding	56%
O=C(O)c1ccc2c(c1)nc(Nc1cccc(F)c1)c1ncncc12	enzyme activity, inhibitor, radiometric	1 µM	remaining activity	3%
CCC(=O)N[C@H]1CC[C@@H](C(=O)N(C)c2ccc(-c3nc4ccccc4o3)cc2)C1	cell-free assay, competition with immobilised ligand	1 µM	remaining binding	80%
Cc1ccc(Nc2nccc(N(C)c3ccc4c(C)n(C)nc4c3)n2)cc1S(N)(=O)=O	enzyme activity, inhibitor	10 µM	inhibition	21%
Cc1c[nH]c2nccc(Oc3c(F)cc(Nc4cc(Cl)nc(N)n4)cc3F)c12	cell-free assay, competition with immobilised ligand	0.1 µM	remaining binding	100%
CCN(CC)CCNC(=O)c1c(C)[nH]c(/C=C2\C(=O)Nc3ccc(F)cc32)c1C	enzyme activity, inhibitor	10 µM	inhibition	59%
COc1cccc(CCNc2nc3cc(C(=O)O)ccc3c3cnccc23)c1	enzyme activity, inhibitor, radiometric	1 µM	remaining activity	16%
Cc1c(NC(=O)c2cc(C(N)=O)nc3cc(F)ccc23)c(C(F)(F)F)nn1Cc1ccc(C(C)(C)C)cc1	cell-free assay, competition with immobilised ligand	1 µM	remaining binding	92%
